Screens: PubChem, Johns Hopkins Ion Channel Center
KCNK3 block = human KCNK3 channel inhibition, primary screen; O14649; CHO-KCNK3 thallium flux, FluxOR fluorescence; hits give low values; B-score at 10 µM; 0.84% of 340,000 active; AID 602410;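 active = B-score under library mean minus 4 SD, starting fluorescence ratio at most library mean plus 5 SD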;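 also: more negative B-score means stronger inhibition of thallium flux through KCNK3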
Kir21 block = blocks the mouse Kir2.1 inward-rectifier potassium channel. HEK293-Kir2.1, FluxOR thallium flux fluorescence; hits give low values. B-score at 10 µM. 0.85% of 310,000 active. AID 1672;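 active = fluorescence ratio B-score at or below minus 3 SD of library scores, with starting-brightness B-score within 2 SD, cut at about -4.2 in these data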;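 also: channel flux triggered by added potassium and thallium sulfate stimulus; B-score of peak minus minimum fluorescence over baseline after thallium stimulus; more negative B-score means stronger Kir2.1 block with less thallium influx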
hERG rescue = hERG (human) protection from proarrhythmic block. 0.51% of 310,000 active. activation (rescue from dofetilide block), less the hit threshold, % at 10 µM. AID 1511. Q12809. CHO-hERG, FluxOR thallium flux, dofetilide IC70 present;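 active = activation above the mean of controls blocked by dofetilide plus 5 SD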;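 also: thallium influx through hERG after potassium depolarization seen as dye fluorescence rise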
KCNQ1 block = human KCNQ1 channel inhibition. P51787. B-score at 10 µM. CHO-K1 KCNQ1, FluxOR thallium flux fluorescence; hits give high values. 1.3% of 310,000 active;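 active = compounds whose thallium flux B-score, printed positive for inhibition, exceeds three library SD while starting fluorescence stays within three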;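 also: channel opened by potassium depolarization with thallium stimulus after 20 min compound exposure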
KCNQ1 pot = human KCNQ1 channel potentiation or activation. P51787. CHO-K1 KCNQ1, thallium flux FluxOR fluorescence; hits give high values. B-score at 10 µM. 0.35% of 310,000 active. AID 2648;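 active = fluorescence ratio B-score, a plate-corrected score, at least three library SD, with initial intensity B-score within 5 SD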
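Assay system: stable KCNQ1 CHO-K1 line; medium: assay buffer, equal DMSO in all wells; timing: 90 min dye loading and 20 min compound exposure, both at room temperature; technique: kinetic FluxOR thallium fluorescence, 10-s 1-Hz baseline, 110-s post-stimulus read; read-out basis: B score of baseline-normalized fluorescence ratio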
KCNK9 inh = inhibitors of human KCNK9 two-pore domain potassium channel. 1.2% of 310,000 active. HEK293 KCNK9, FluxOR thallium flux fluorescence; hits give low values. Q9NPC2. B-score at 10 µM;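 active = ratio B-score over 3 SD below the library mean, with starting fluorescence within 5 SD of its mean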;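 also: negative B-score means less thallium flux so channel inhibition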
Numbers without * were called inactive; i = inactive; / = not tested or not shown. The list is not random: actives were taken first. Their share in the collection is about 3.8%.

SMILES	KCNK3 block	Kir21 block	hERG rescue	KCNQ1 block	KCNQ1 pot	KCNK9 inh
O=C(c1ccco1)N1CCN(c2ncnc3scc(-c4cccs4)c23)CC1	i	-0.43	-11.1	i	i	i
Cc1ccc(O)c(C(=O)CC(=O)c2ccc(Cl)cc2)c1	i	0.13	5.7*	i	i	i
CCCc1cc(=O)[nH]c(SCC(=O)N(CCOC)c2c(N)n(Cc3ccccc3)c(=O)[nH]c2=O)n1	i	-0.72	-4.4	i	i	i
CC(C)(C)C(=O)O/N=C1\CCS(=O)(=O)c2sccc21	i	-1.51	-3.6	i	i	i
COc1ccc(NC(=S)NC(=O)c2ccc(Br)o2)cc1	i	0.6	9.4*	i	17*	i
CC1=C(C(=O)OC(C)C)C(c2cncc(-c3ccc(F)cc3)c2)C(C#N)=C(N)O1 (configuration not stated)	i	-1.38	-9.5	i	i	i
CC(C)C1=NN(C(=O)c2cccnc2)C(O)(C(F)(F)F)C1 (configuration not stated)	i	-1.36	-1.2	i	i	i
COc1ccc(C=O)cc1CSc1nnc(COc2cccc3cccnc23)o1	i	-4.91*	-17.8	i	i	i
Cc1ccccc1NC(=O)N(O)C1(C#N)CCCCC1	i	/	/	/	/	/
CCn1c(SC(C)C(=O)O)nc2sc3c(c2c1=O)CCC3 (configuration not stated)	i	1.19	14.8*	i	14*	i
Cc1cccc(NC(=S)N/C(=N/S(=O)(=O)c2ccccc2)c2ccccc2)c1	i	-1.4	5.2*	i	i	i
CSc1cccc(CN2CCC(Oc3ccc(C(=O)N4CCCCC4)cc3)CC2)c1	i	-5.54*	-7.7	i	i	i
Cc1ccc(C2=NS(=O)(=O)N(C)C(C(=O)NC(C)c3ccccc3)=C2)cc1 (configuration not stated)	i	-0.94	-11.5	i	i	i
CCOC(=O)c1sc(=NC(=O)/C=C/c2ccccc2)n(C)c1C	i	0.1	-9.8	12*	i	i
COc1cc(CC(=O)OCC(=O)N2C(C)CCCC2C)cc(OC)c1OC (configuration not stated)	i	0.35	0.4	i	i	i
COc1ccc(NC(=O)c2ccc(S(=O)(=O)C(F)F)cc2)c(OC)c1	i	0.2	-3.3	i	i	i
Cc1c(Cl)cccc1NC(=O)CN1CCC(C(O)(c2ccccc2)c2ccccc2)CC1	i	0.28	-14.4	11*	i	i
CC(C)(NS(=O)(=O)OCC(Cl)(Cl)Cl)c1ccccc1	i	-4.09	-0.4	i	i	i
COC(=O)c1cnn(-c2ccc(F)cc2F)c1/C=N/NC(=S)NC(C)(C)C	i	0.01	-3.6	i	i	-6.99*
CN(C)c1ccc(C(C(=O)NCc2ccccc2)N(Cc2cccnc2)C(=O)c2snc(C(N)=O)c2N)cc1 (configuration not stated)	i	-0.82	-9.2	8*	i	i
Cc1cnc(C(=O)N2CCCC(N3CCN(c4ccccc4C)CC3)C2)cn1 (configuration not stated)	i	-0.14	-9.6	i	i	i
C=CCN1C=C/C(=C\C=C(C#N)C#N)c2ccccc21	i	0.33	-8.3	i	i	i
CC(C)NCCCOc1ccc(C(C)(C)c2ccccc2)cc1	i	-2.42	0.8	i	i	i
Fc1ccc(Nc2ncnc3sccc23)cc1	i	2.43	-3.6	i	i	i
CN(C(=S)NC(=O)c1ccc(F)cc1)C1CCCCC1	i	0.26	2.7	i	8*	i
SMILES	KCNK3 block	Kir21 block	hERG rescue	KCNQ1 block	KCNQ1 pot	KCNK9 inh
O=C(Nc1ccc(Cl)cc1)C(Cl)C(=O)c1ccccc1 (configuration not stated)	i	-10.8*	-11.7	i	10*	i
O=C(CSCc1cnn(-c2ccccc2)c1-n1cccc1)NCc1ccccn1	i	-4.4*	-10.3	i	i	i
CN(CC(=O)NCCCc1ccccc1)Cc1ccc(Br)cc1	i	-2.86	-11.3	i	i	i
COc1ccc(C(=O)NC(=S)NNC(=O)c2cccc(C)c2)cc1	i	1.68	-4.7	i	62*	i
Cc1ccc(C)c(N2CCN(CCCNC(=O)Cn3cc4c(n3)CCC(C)C4)CC2)c1 (configuration not stated)	i	-4.73*	-7.2	i	i	i
Cc1ccc(CCNC(=O)C2CCN(S(=O)(=O)c3ccc4nc5c(c(C(=O)O)c4c3)CCCC5)CC2)cc1	i	0.34	-8.3	i	i	i
